Data taken from ChEMBL document CHEMBL1145847, “(S)-N-[1-(3-morpholin-4-ylphenyl)ethyl]- 3-phenylacrylamide: an orally bioavailable KCNQ2 opener with significant activity in a cortical spreading depression model of migraine” (J Med Chem, 2003).

Key:
[1] = Percentage oral bioavailability determined in dog; assay type: ADME, organism-based, Canis lupus familiaris; conditions: in vivo, read-out: Bioavailabiility
Outline: (§1)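 Beagle dogs (n = 3), oral solution at 3 mg/kg in 50% PEG-400/50% H2O, with iv reference at 1 mg/kg; tmax and oral bioavailability derived.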

Rattus norvegicus [2] = assay: Ability to reduce the total number of proximal depolarizations was tested in rat parietal cortex at 3 mg/kg, ig; assay type: functional; conditions: route intragastric
Outline: (§2)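 Rats; cortical spreading depression evoked by 10 min application of crystalline KCl to a small parietal cortex region. Compound given intragastrically in PEG 400 vehicle. Depolarizations counted in proximal and distal leads per animal; proximal/distal ratio calculated per group. Group mean ± SEM; Kruskal–Wallis with Dunn's posttest.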

[3] = Clearance rate determined at 1 mg/kg, iv, in dog; assay type: ADME, organism-based, Canis lupus familiaris; set-up: dose 1 mg/kg; conditions: in vivo
Outline: (§3)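 Beagle dogs (n = 3), 1 mg/kg iv as a solution in 50% PEG-400/50% H2O; plasma pharmacokinetics giving clearance, half-life and steady-state volume of distribution.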

[4] = Ratio of proximal to distal depolarizations determined in rat at 30 mg/kg; assay type: functional; outline: as §2
[5] = biological target: Potassium voltage-gated channel subfamily KQT member 2 (Mus musculus) (UniProt Q9Z351); assay: Threshold for augmenting KCNQ2 current in HEK 293 stable cell line expressing mKCNQ2 channel; assay type: functional, cell-based; conditions: HEK293
Outline: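 HEK 293 cells stably expressing mKCNQ2, voltage-clamped at -40 mV; compound applied by local superfusion at increasing concentrations, then washed with compound-free saline; concentration–response from three cells with logistic fit.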

[6] = tmax determined dog at 3 mg/kg, po; assay type: ADME, organism-based, Canis lupus familiaris; set-up: dose 3 mg/kg, route oral; conditions: in vivo; outline: as §1
Rattus norvegicus [7] = assay: Ability to reduce the total number of proximal depolarizations was tested in rat parietal cortex at 10 mg/kg, ig; assay type: functional; conditions: route intragastric; outline: as §2
[8] = Ratio of concentration of compound in brain to the concentration in plasma; conditions: brain and plasma, B/P ratio
[9] = Concentration determined in rat brain after 6 hr; assay type: ADME, organism-based
Outline: (§4)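 Sprague–Dawley rats (n = 3) dosed po at 20 mg/kg as a solution in 100% PEG-400; brain and plasma sampled at 6 h.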

[10] = Percentage oral bioavailability determined in rat; assay type: ADME, organism-based; conditions: in vivo, read-out: Bioavailabiility
[11] = Ratio of proximal to distal depolarizations determined in rat at 3 mg/kg; assay type: functional; outline: as §2
Rattus norvegicus [12] = assay: Ability to reduce the total number of proximal depolarizations was tested in rat parietal cortex at 30 mg/kg, ig; assay type: functional; conditions: route intragastric; outline: as §2
[13] = Concentration determined in rat plasma after 6 hr; assay type: ADME, organism-based; outline: as §4
[14] = biological target: Potassium voltage-gated channel subfamily KQT member 2 (Mus musculus, UniProt Q9Z351); assay: Induced current in Xenopus laevis oocytes expressing cloned mKCNQ2 channels; assay type: functional, cell-based, Oocyte
Outline: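 Two-electrode voltage clamp of Xenopus laevis oocytes expressing cloned mKCNQ2; outward current at -40 mV expressed as percent of compound-free control; concentration–response fit for EC50, n = 4–7 oocytes.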

[15] = Half-life determined at 1 mg/kg, iv, in dog; assay type: ADME, organism-based, Canis lupus familiaris; set-up: dose 1 mg/kg; conditions: in vivo; outline: as §3
[16] = Ratio of proximal to distal depolarizations determined in rat at 10 mg/kg; assay type: functional; outline: as §2
[17] = Half-life determined at 5 mg/kg, iv, in rat; assay type: ADME, organism-based; set-up: dose 5 mg/kg; conditions: in vivo
Outline: (§5)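 Sprague–Dawley rats (n = 3), 5 mg/kg iv as a solution in 90% PEG-400/10% Tween 80; plasma pharmacokinetics giving clearance, half-life and steady-state volume of distribution.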

[18] = Volume of distribution was determined in rat at 5 mg/kg, iv; assay type: ADME, organism-based; set-up: dose 5 mg/kg, route intravenous; conditions: in vivo, read-out: Vdss; outline: as §5
[19] = tmax determined rat at 11 mg/kg, po; assay type: ADME, organism-based; set-up: dose 11 mg/kg, route oral; conditions: in vivo
[20] = Volume of distribution was determined in dog at 1 mg/kg, iv; assay type: ADME, organism-based, Canis lupus familiaris; set-up: dose 1 mg/kg, route intravenous; conditions: in vivo, read-out: Vdss; outline: as §3
[21] = Clearance rate determined at 5 mg/kg, iv, in rat; assay type: ADME, organism-based; set-up: dose 5 mg/kg; conditions: in vivo; outline: as §5
[22] = biological target: Voltage-gated potassium channel, KQT; KCNQ2(Kv7.2)/KCNQ3(Kv7.3) (Homo sapiens, UniProt O43525+O43526); assay: Effect on resting membrane potential in SH-SY5Y human neuroblastoma cells expressing native KCNQ channels
Sequence of Voltage-gated potassium channel, KQT; KCNQ2(Kv7.2)/KCNQ3(Kv7.3) (O43526 whole entry): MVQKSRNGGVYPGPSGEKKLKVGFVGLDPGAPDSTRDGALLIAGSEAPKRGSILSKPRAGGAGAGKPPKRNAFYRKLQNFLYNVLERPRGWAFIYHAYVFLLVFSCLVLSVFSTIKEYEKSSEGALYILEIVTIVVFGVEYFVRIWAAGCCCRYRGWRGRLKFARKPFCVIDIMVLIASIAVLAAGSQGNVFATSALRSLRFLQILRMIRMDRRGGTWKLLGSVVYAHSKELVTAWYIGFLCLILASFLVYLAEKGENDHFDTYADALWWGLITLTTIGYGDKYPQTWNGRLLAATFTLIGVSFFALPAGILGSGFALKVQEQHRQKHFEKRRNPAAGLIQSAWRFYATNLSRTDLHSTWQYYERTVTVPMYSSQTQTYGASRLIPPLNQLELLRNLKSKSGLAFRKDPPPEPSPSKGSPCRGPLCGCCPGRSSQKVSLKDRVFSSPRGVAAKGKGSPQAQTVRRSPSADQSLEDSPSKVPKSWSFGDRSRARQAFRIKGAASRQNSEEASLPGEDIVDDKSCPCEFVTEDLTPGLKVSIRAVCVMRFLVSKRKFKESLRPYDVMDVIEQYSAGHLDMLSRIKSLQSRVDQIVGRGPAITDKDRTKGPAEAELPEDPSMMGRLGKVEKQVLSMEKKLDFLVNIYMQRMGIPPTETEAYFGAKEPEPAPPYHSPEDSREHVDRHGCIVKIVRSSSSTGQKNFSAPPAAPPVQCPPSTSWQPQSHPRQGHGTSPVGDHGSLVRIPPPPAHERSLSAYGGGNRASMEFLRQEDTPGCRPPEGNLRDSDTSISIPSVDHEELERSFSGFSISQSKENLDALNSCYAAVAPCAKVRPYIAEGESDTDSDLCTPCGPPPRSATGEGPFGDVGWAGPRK
Sequence of Voltage-gated potassium channel, KQT; KCNQ2(Kv7.2)/KCNQ3(Kv7.3) (O43525 whole entry): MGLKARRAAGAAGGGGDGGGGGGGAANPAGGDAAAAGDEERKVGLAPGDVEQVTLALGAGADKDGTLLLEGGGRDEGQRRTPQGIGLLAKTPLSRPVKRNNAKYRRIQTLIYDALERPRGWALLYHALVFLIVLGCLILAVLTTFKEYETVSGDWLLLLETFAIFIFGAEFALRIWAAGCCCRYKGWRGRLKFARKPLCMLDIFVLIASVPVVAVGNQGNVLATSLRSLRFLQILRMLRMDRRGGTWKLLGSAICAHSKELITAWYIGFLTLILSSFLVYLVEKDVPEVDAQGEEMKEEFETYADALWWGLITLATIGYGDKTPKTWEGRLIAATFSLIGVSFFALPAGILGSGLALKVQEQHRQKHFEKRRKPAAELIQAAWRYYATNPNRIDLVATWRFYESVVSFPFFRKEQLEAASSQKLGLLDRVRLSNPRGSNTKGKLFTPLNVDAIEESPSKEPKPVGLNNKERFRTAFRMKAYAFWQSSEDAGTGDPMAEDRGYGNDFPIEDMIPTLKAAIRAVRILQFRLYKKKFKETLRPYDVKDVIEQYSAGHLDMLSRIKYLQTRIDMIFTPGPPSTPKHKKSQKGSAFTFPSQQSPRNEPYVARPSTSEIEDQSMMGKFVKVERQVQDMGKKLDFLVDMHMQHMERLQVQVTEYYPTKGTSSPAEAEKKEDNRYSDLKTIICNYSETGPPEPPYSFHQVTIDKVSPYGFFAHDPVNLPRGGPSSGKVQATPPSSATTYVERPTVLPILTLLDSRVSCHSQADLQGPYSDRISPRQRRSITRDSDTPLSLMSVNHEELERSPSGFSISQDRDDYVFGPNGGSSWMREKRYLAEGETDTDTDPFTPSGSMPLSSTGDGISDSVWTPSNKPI

Sequence of Potassium voltage-gated channel subfamily KQT member 2 (Q9Z351 whole entry): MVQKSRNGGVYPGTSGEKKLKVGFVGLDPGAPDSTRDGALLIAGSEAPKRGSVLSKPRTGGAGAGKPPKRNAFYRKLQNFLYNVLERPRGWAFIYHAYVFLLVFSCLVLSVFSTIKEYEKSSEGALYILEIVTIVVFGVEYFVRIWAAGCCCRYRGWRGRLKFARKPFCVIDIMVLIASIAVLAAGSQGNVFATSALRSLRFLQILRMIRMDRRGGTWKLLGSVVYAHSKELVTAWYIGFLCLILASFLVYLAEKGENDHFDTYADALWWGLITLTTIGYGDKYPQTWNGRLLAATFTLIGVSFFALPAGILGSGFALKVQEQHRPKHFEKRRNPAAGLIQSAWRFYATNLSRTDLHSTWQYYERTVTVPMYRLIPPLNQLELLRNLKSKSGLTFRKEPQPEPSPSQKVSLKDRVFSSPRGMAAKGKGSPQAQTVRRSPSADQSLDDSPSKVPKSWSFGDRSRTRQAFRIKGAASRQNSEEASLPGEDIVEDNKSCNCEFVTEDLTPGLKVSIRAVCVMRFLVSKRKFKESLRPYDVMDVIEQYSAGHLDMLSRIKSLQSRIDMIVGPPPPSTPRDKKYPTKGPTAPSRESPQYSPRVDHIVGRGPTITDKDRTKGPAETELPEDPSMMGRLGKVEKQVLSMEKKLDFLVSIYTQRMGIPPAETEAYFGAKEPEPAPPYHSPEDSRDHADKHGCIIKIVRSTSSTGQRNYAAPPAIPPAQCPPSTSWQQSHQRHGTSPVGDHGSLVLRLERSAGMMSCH
Sequence of Potassium voltage-gated channel subfamily KQT member 2 (Mus musculus) (Q9Z351 whole entry, the tested form may be a part): as the sequence (Q9Z351 whole entry) above

- bioavailability [1]: 100%
- clearance [3]: 12.7 mL/min/kg
- Concentration [5]: 300 nM
- Tmax [6]: 0.5 h
- Kp [8]: 0.78
- concentration at 6 h [9]: 631 ng/g
- bioavailability [10]: 93%
- concentration at 6 h [13]: 804 ng/mL
- EC50 [14]: 6 µM
- half-life [15]: 3 h
- half-life [17]: 2.1 h
- Vd [18]: 2.5 L/kg
- Tmax [19]: 5 h
- Vd [20]: 3 L/kg
- clearance [21]: 41 mL/min/kg
- EC50 [22]: 0.69 µM
SMILES: C[C@H](NC(=O)/C=C/c1ccccc1)c1cccc(N2CCOCC2)c1
- No. of depolarizations (Rattus norvegicus [2]): 36
- P/D [4]: 1.22
- No. of depolarizations (Rattus norvegicus [7]): 25
- P/D [11]: 1.1
- No. of depolarizations (Rattus norvegicus [12]): 23
- P/D [16]: 1.15
